Measured values as given in ChEMBL document CHEMBL4811246, “New organoselenides (NSAIDs-Se derivatives) as potential anticancer agents: Synthesis, biological evaluation and in silico calculations” (Eur J Med Chem, 2021).
Activity calls are given as the source filed them. The rule behind the calls is not given here.

Columns and labels:
[1] = Antioxidant activity assessed as bleomycin-Fe2+-induced DNA degradation by measuring absorbance at 0.1 mg/ml after 1 hr; type: functional; design: unit not given here
Summary of the method: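 Stopped with EDTA, then TBA (1% w/v) and HCl (25% v/v) added and heated 80 °C for 30 min. After cooling on ice, DNA damage read as absorbance increase at 532 nm. L-ascorbic acid positive control.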

[2] = Antioxidant activity assessed as DPPH radical scavenging activity incubated for 30 mins under dark condition relative to control; type: functional; design: concentration or dose not given beside the values
Summary of the method: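 DPPH radical scavenging: test samples at a range of concentrations mixed with DPPH solution and held 30 min in the dark, then absorbance read at 517 nm. Ascorbic acid and ebselen served as positive controls and DMSO as negative control. % activity = [(control A − sample A)/control A] × 100. Mean ± SD of three independent experiments.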

BGC-823 [3] = assay: Cytotoxicity against human BGC-823 cells assessed as reduction in cell viability measured upto 72 hrs by MTT assay; type: functional, cell-based; conditions: BGC-823, 72 h
Summary of the method: (§1)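 ATCC cells grown in RPMI 1640 with 10% FBS and penicillin/streptomycin at 37 °C, 5% CO2. Cells seeded at 1×10^4 per well and allowed 24 h to attach, then exposed to graded compound concentrations for 24, 48 and 72 h, DMSO kept below 1.25%. MTT added 3 h before the end, formazan dissolved in DMSO, OD read at 570 nm. IC50 from viability, three repetitions, mean ± SD.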

Caco-2 = assay: Cytotoxicity against human Caco2 cells assessed as reduction in cell viability measured upto 72 hrs by MTT assay; type: functional, cell-based; conditions: Caco-2, 72 h; summary of the method: as §1
MCF7 = assay: Cytotoxicity against human MCF7 cells assessed as reduction in cell viability measured upto 72 hrs by MTT assay; type: functional, cell-based; conditions: MCF7, 72 h; summary of the method: as §1
[4] = Antioxidant activity assessed as DPPH radical scavenging activity incubated for 30 mins under dark condition relative to vitamin C; type: functional
PC-3 = assay: Cytotoxicity against human PC-3 cells assessed as reduction in cell viability measured upto 72 hrs by MTT assay; type: functional, cell-based; conditions: PC-3, 72 h; summary of the method: as §1
[5] = Antioxidant activity assessed as GPx-like activity by measuring oxidation of NADPH to NADP+ by NADPH-reductase coupled assay; type: functional
Summary of the method: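 NADPH/glutathione reductase coupled GPx-like assay: 50 mM phosphate buffer with 0.1% Triton X-100, NADPH reagent containing GSH, glutathione reductase and NADPH, and compound (0.01 ml of 41 mM). Reaction started with H2O2 (0.8 mM), and A340 decrease followed over 3 min to give ΔA/min. Values background-corrected for the H2O2 plus GSH reaction. Ebselen positive control.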

BGC-823 [6] = assay: Induction of apoptosis in human BGC-823 cells assessed as upregulation of caspase-3 protein expression at IC50 after 48 hrs by ELISA; type: functional, cell-based
BGC-823 [7] = assay: Induction of apoptosis in human BGC-823 cells assessed as down regulation of Bcl-2 protein expression at IC50 after 48 hrs by ELISA; type: functional, cell-based
Summary of the method: (§2)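 Cells harvested with trypsin and lysed by freeze-thaw in liquid nitrogen, then total protein isolated. Bcl-2 and IL-2 quantified by ELISA, read at 450 nm.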

BGC-823 [8] = assay: Induction of apoptosis in human BGC-823 cells assessed as upregulation of IL-2 protein expression at IC50 after 48 hrs by ELISA; type: functional, cell-based; summary of the method: as §2

COc1ccc2c(c1)c(CC(=O)OCCC[Se]C#N)c(C)n2C(=O)c1ccc(Cl)cc1
Activity [1]: 72.4
inhibition [2]: 44.3%
IC50 (BGC-823 [3]): 35.5 µM
IC50 (Caco-2): 32.4 µM
IC50 (MCF7): 29.3 µM
fold change (FC) [4]: 0.4
IC50 (PC-3): 21.8 µM

CC(C(=O)OCCC[Se]C#N)c1cccc(C(=O)c2ccccc2)c1 (stereo not given)
Activity [1]: 67.6
inhibition [2]: 57.1%
IC50 (BGC-823 [3]): 12.6 µM
IC50 (Caco-2): 19.7 µM
IC50 (MCF7): 8.3 µM
Activity [5]: Active
IC50 (PC-3): 12.6 µM

COc1ccc2cc(C(C)C(=O)OCCC[Se]C(F)(F)F)ccc2c1 (stereo not given)
Activity [1]: 91.4
inhibition [2]: 37%
IC50 (BGC-823 [3]): 10.8 µM
IC50 (Caco-2): 16.3 µM
IC50 (MCF7): 12.4 µM
IC50 (PC-3): 18.4 µM

CC(C(=O)OCCC[Se]C#N)c1ccc(-c2ccccc2)c(F)c1 (stereo not given)
Activity [1]: 86.5
inhibition [2]: 17.2%
IC50 (BGC-823 [3]): 29.4 µM
IC50 (Caco-2): 27.5 µM
IC50 (MCF7): 22.4 µM
IC50 (PC-3): 19.7 µM

CC(=O)Oc1ccccc1C(=O)OCCC[Se]C#N
Activity [1]: 78.3
inhibition [2]: 27.3%
IC50 (BGC-823 [3]): 17.3 µM
IC50 (Caco-2): 14.5 µM
IC50 (MCF7): 8.9 µM
fold change (FC) [4]: 0.3
IC50 (PC-3): 11.2 µM

CC(=O)Oc1ccccc1C(=O)O [ASPIRIN]
IC50 (BGC-823 [3]): > 50 µM
IC50 (Caco-2): > 50 µM
IC50 (MCF7): > 50 µM
IC50 (PC-3): > 50 µM

N#C[Se]CCCOC(=O)c1ccccc1Nc1cccc(C(F)(F)F)c1
Activity [1]: 76.1
inhibition [2]: 51.5%
IC50 (BGC-823 [3]): 13.7 µM
IC50 (Caco-2): 8.4 µM
IC50 (MCF7): 14.2 µM
fold change (FC) [4]: 0.5
IC50 (PC-3): 7.5 µM

CC1=C(CC(=O)OCCC[Se]C#N)c2cc(F)ccc2/C1=C\c1ccc([S+](C)[O-])cc1 (stereo not given)
Activity [1]: 91.3
inhibition [2]: 45.7%
IC50 (BGC-823 [3]): 17.5 µM
IC50 (Caco-2): 28.6 µM
IC50 (MCF7): 31.3 µM
fold change (FC) [4]: 0.5
Activity [5]: Active
IC50 (PC-3): 22.3 µM

O=C(OCCC[Se]C(F)(F)F)c1ccccc1Nc1cccc(C(F)(F)F)c1
Activity [1]: 115
Activity (BGC-823 [6]): Active
inhibition [2]: 68.6%
IC50 (BGC-823 [3]): 2.7 µM
IC50 (Caco-2): 3.5 µM
IC50 (MCF7): 4.2 µM
fold change (FC) [4]: 0.7
Activity (BGC-823 [7]): Active
Activity (BGC-823 [8]): Active
IC50 (PC-3): 5.8 µM

CC(C)Cc1ccc(C(C)C(=O)O)cc1 (stereo not given) [IBUPROFEN]
IC50 (BGC-823 [3]): > 50 µM
IC50 (Caco-2): > 50 µM
IC50 (MCF7): > 50 µM
IC50 (PC-3): > 50 µM

O=C1O[C@H]([C@@H](O)CO)C(O)=C1O
Activity [1]: 297
inhibition [2]: 96.4%
fold change (FC) [4]: 1

CC(C(=O)OCCC[Se]C(F)(F)F)c1cccc(C(=O)c2ccccc2)c1 (stereo not given)
Activity [1]: 128
Activity (BGC-823 [6]): Active
inhibition [2]: 66.3%
IC50 (BGC-823 [3]): 4.8 µM
IC50 (Caco-2): 9.5 µM
IC50 (MCF7): 6.5 µM
fold change (FC) [4]: 0.7
Activity [5]: Active
Activity (BGC-823 [7]): Active
Activity (BGC-823 [8]): Active
IC50 (PC-3): 8.8 µM

COc1ccc2c(c1)c(CC(=O)OCCC[Se]C(F)(F)F)c(C)n2C(=O)c1ccc(Cl)cc1
Activity [1]: 62.6
inhibition [2]: 36.6%
IC50 (BGC-823 [3]): 7.3 µM
IC50 (Caco-2): 10.5 µM
IC50 (MCF7): 9.3 µM
fold change (FC) [4]: 0.4
IC50 (PC-3): 7.8 µM

CCc1cccc2c3c([nH]c12)C(CC)(CC(=O)OCCC[Se]C(F)(F)F)OCC3 (stereo not given)
Activity [1]: 86.4
inhibition [2]: 41.4%
IC50 (BGC-823 [3]): 18.5 µM
IC50 (Caco-2): 10.4 µM
IC50 (MCF7): 8.7 µM
fold change (FC) [4]: 0.4
Activity [5]: Active
IC50 (PC-3): 19.7 µM

Cc1cccc(Nc2ccccc2C(=O)OCCC[Se]C(F)(F)F)c1C
Activity [1]: 77.6
inhibition [2]: 23.3%
IC50 (BGC-823 [3]): 19.6 µM
IC50 (Caco-2): 13.3 µM
IC50 (MCF7): 8.5 µM
fold change (FC) [4]: 0.3
IC50 (PC-3): 24.5 µM

CC1=C(CC(=O)OCCC[Se]C(F)(F)F)c2cc(F)ccc2/C1=C\c1ccc([S+](C)[O-])cc1 (stereo not given)
Activity [1]: 73.7
inhibition [2]: 44.9%
IC50 (BGC-823 [3]): 14.4 µM
IC50 (Caco-2): 16.4 µM
IC50 (MCF7): 19.6 µM
fold change (FC) [4]: 0.5
Activity [5]: Active
IC50 (PC-3): 11.6 µM

CC(C)Cc1ccc(C(C)C(=O)OCCC[Se]C(F)(F)F)cc1 (stereo not given)
Activity [1]: 95.7
inhibition [2]: 48.5%
IC50 (BGC-823 [3]): 14.3 µM
IC50 (Caco-2): 9.5 µM
IC50 (MCF7): 9.9 µM
fold change (FC) [4]: 0.5
Activity [5]: Active
IC50 (PC-3): 10.4 µM

COc1ccc2cc(C(C)C(=O)OCCC[Se]C#N)ccc2c1 (stereo not given)
Activity [1]: 81.6
inhibition [2]: 24.6%
IC50 (BGC-823 [3]): 17.3 µM
IC50 (Caco-2): 21.5 µM
IC50 (MCF7): 32.8 µM
IC50 (PC-3): 22 µM

CC(C(=O)OCCC[Se]C(F)(F)F)c1ccc(-c2ccccc2)c(F)c1 (stereo not given)
Activity [1]: 119
Activity (BGC-823 [6]): Active
inhibition [2]: 73.5%
IC50 (BGC-823 [3]): 2.5 µM
IC50 (Caco-2): 4.5 µM
IC50 (MCF7): 2.7 µM
fold change (FC) [4]: 0.8
Activity (BGC-823 [7]): Active
Activity (BGC-823 [8]): Active
IC50 (PC-3): 3.3 µM

COc1ccc2cc([C@H](C)C(=O)O)ccc2c1 [NAPROXEN]
IC50 (BGC-823 [3]): > 50 µM
IC50 (Caco-2): > 50 µM
IC50 (MCF7): > 50 µM
IC50 (PC-3): > 50 µM

CCc1cccc2c3c([nH]c12)C(CC)(CC(=O)OCCC[Se]C#N)OCC3 (stereo not given)
Activity [1]: 69.4
inhibition [2]: 30.4%
IC50 (BGC-823 [3]): 21.4 µM
IC50 (Caco-2): 11.5 µM
IC50 (MCF7): 14.4 µM
fold change (FC) [4]: 0.3
IC50 (PC-3): 31.4 µM

O=c1[nH]cc(F)c(=O)[nH]1 [FLUOROURACIL]
IC50 (BGC-823 [3]): 15.4 µM
IC50 (Caco-2): 7.8 µM
IC50 (PC-3): 9.5 µM

CC(C)Cc1ccc(C(C)C(=O)OCCC[Se]C#N)cc1 (stereo not given)
Activity [1]: 60.3
inhibition [2]: 31.2%
IC50 (BGC-823 [3]): 24.5 µM
IC50 (Caco-2): 14.5 µM
IC50 (MCF7): 19.5 µM
fold change (FC) [4]: 0.3
IC50 (PC-3): 22.5 µM
